Experimental data taken from ChEMBL document CHEMBL4251686, “Withaferin A and Withanolide D Analogues with Dual Heat-Shock-Inducing and Cytotoxic Activities: Semisynthesis and Biological Evaluation” (J Nat Prod, 2018).
pIC50: −log10 of the molar value. Activity calls are given as the source filed them. The calls are words filed in the database; no cut-off is given here. Residues, ends and D or L forms follow the SMILES beside them. *: point of attachment. Cbz = O=C(OCc1ccccc1)*

Columns and labels:
[1] = test system: HEK-293T; experiment: Induction of heat shock response in GFP-tagged human 293T cells at 1 uM after overnight incubation by luciferase reporter gene based luminometric method; format: functional, cell-based
How it was run: (§1)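 Heat-shock reporter 293T cells (GFP–firefly luciferase under HSP70B′ promoter elements, FACS-enriched high responders) were seeded at 20 000 cells/well in 384-well plates and exposed to compounds at 1.0 or 5.0 μM overnight. Luciferase activity measured by luminometer. Maximal induction expressed as fold over control (Log2), mean of two biological replicates.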

[2] = Cytotoxicity against human CHP100 cells assessed as reduction in cell viability after 24 hrs by resazurin dye based Alamar blue assay; format: functional; details: CHP100, 24 h
[3] = test system: HEK-293T; experiment: Cytotoxicity against human 293T cells assessed as reduction in cell viability after 72 hrs by resazurin dye based Alamar blue assay; format: functional
[4] = test system: HEK-293T; experiment: Induction of heat shock response in GFP-tagged human 293T cells after overnight incubation by luciferase reporter gene based luminometric method relative to control; format: functional
[5] = test system: HEK-293T; experiment: Ratio of induction of heat shock response in GFP-tagged human 293T cells to IC50 for cytotoxicity against human 293T cells; format: functional
[6] = test system: HEK-293T; experiment: Induction of heat shock response in GFP-tagged human 293T cells at 1 to 5 uM after overnight incubation by luciferase reporter gene based luminometric method; format: functional, cell-based; how it was run: as §1
[7] = test system: HEK-293T; experiment: Induction of heat shock response in GFP-tagged human 293T cells at 5 uM after overnight incubation by luciferase reporter gene based luminometric method; format: functional, cell-based; how it was run: as §1

| Compound | Activity [1] | pIC50 [2] | pIC50 [3] | AUC [4] | Ratio [5] | Activity [6] | Activity [7] |
| --- | --- | --- | --- | --- | --- | --- | --- |
| CC1=C(C)C(=O)O[C@@H]([C@](C)(O)[C@H]2CC[C@H]3[C@@H]4C[C@H]5O[C@]56[C@@H](O)C=CC(=O)[C@]6(C)[C@H]4CC[C@]23C)C1 [WITHANOLIDE D] | Active | 6.49 | 6.15 | 13 | 0.02 |  |  |
| CC(=O)OCC1=C(C)C[C@H]([C@@H](C)[C@H]2CC[C@H]3[C@@H]4C[C@H]5O[C@]56[C@@H](OC(C)=O)C=CC(=O)[C@]6(C)[C@H]4CC[C@]23C)OC1=O |  |  |  | 351 |  | Active |  |
| CC1=C(CO)C(=O)O[C@@H]([C@@H](C)[C@H]2CC[C@H]3[C@@H]4C[C@H]5O[C@]56[C@@H](O)C=CC(=O)[C@]6(C)[C@H]4CC[C@]23C)C1 [WITHAFERIN A] |  | 6.37 | 6.52 | 68 | 0.23 | Active |  |
| CC(=O)O[C@H]1C[C@H]2[C@@H]3C[C@H]4O[C@]45[C@@H](OC(C)=O)C=CC(=O)[C@]5(C)[C@H]3CC[C@]2(C)[C@H]1[C@@](C)(O)[C@H]1CC(C)=C(C)C(=O)O1 | Active |  |  |  |  |  |  |
| CC(C)c1cc(-c2n[nH]c(=O)n2-c2ccc3c(ccn3C)c2)c(O)cc1O [GANETESPIB] |  |  |  | 59 |  |  |  |
| CC(=O)OCC1=C(C)C[C@H]([C@@H](C)[C@H]2CC[C@H]3[C@@H]4C[C@H]5O[C@]56[C@@H](OC(C)=O)C=CC(=O)[C@]6(C)[C@H]4C[C@@H](OC(C)=O)[C@]23C)OC1=O |  | 6.92 | 6.94 | 419 | 3.61 | Active |  |
| CC1=C(CO)C(=O)O[C@@H]([C@@H](C)[C@H]2CC[C@H]3[C@@H]4C[C@H]5O[C@]56[C@H](O)C=CC(=O)[C@]6(C)[C@H]4CC[C@]23C)C1 |  | 6.51 | 6.60 | 44 | 0.18 |  | Active |
| CC(=O)OCC1=C(C)C[C@H]([C@@H](C)[C@H]2[C@@H](OC(C)=O)C[C@H]3[C@@H]4C[C@H]5O[C@]56[C@@H](OC(C)=O)C=CC(=O)[C@]6(C)[C@H]4CC[C@]23C)OC1=O |  | 7.23 | 7.06 | 196 | 2.23 | Active |  |
| CC(C)C[C@@H](C=O)NC(=O)[C@H](CC(C)C)NC(=O)[C@H](CC(C)C)NC(=O)OCc1ccccc1 [MG-132] (Cbz-Leu-Leu-Leu-aldehyde) |  |  |  | 332 |  |  |  |
| CC(=O)OCC1=C(C)C[C@H]([C@@H](C)[C@H]2CC[C@H]3[C@@H]4C[C@H]5O[C@]56[C@H](OC(C)=O)C=CC(=O)[C@]6(C)[C@H]4CC[C@]23C)OC1=O |  |  |  |  |  | Active |  |
| CC(=O)OCC1=C(C)C[C@H]([C@@H](C)[C@H]2[C@@H](OC(C)=O)C[C@H]3[C@@H]4C[C@H](I)[C@]5(O)[C@@H](OC(C)=O)C=CC(=O)[C@]5(C)[C@H]4CC[C@]23C)OC1=O |  | 6.33 | 6.38 | 235 | 0.56 | Active |  |
| CC(=O)O[C@H]1C=CC(=O)[C@]2(C)[C@H]3CC[C@]4(C)[C@@H]([C@@](C)(O)[C@H]5CC(C)=C(C)C(=O)O5)CC[C@H]4[C@@H]3C[C@H]3O[C@]132 | Active | 6.53 | 6.85 |  | 0.5 |  |  |
| CC1=C(C)C(=O)O[C@@H]([C@](C)(O)[C@H]2CC[C@H]3[C@@H]4C[C@H]5O[C@]56C(=O)C=CC(=O)[C@]6(C)[C@H]4CC[C@]23C)C1 | Active |  |  |  |  |  |  |
